# KCNK9 block – KCNK9 potassium channel inhibitors, primary screen, HEK293 cells, thallium flux; B-score at 10 µM; AID 488922, 2010; Potassium channel subfamily K member 9 (Homo sapiens), Q9NPC2; 310,000 compounds, 1.2% hits; FluxOR thallium flux fluorescence; active compounds read low;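 active = ratio B-score over 3 SD below the library mean, with starting fluorescence within 5 SD of its mean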;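 note: negative B-score means less thallium flux so channel inhibition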
# KCNQ1 inh – inhibitors of human KCNQ1 channel, primary screen, cell-based, thallium flux, high-throughput. Potassium voltage-gated channel subfamily KQT member 1 (Homo sapiens), P51787. CHO-K1 KCNQ1, FluxOR thallium flux fluorescence; active compounds read high. AID 2642, 2010. B-score at 10 µM. 310,000 compounds, 1.3% hits;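 active = compounds whose thallium flux B-score, printed positive for inhibition, exceeds three library SD while starting fluorescence stays within three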;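 note: channel opened by potassium depolarization with thallium stimulus after 20 min compound exposure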
# KCNK3 block – human KCNK3 channel inhibitors, primary screen, CHO cells, FluxOR thallium flux, B-score; B-score at 10 µM; 340,000 compounds, 0.84% hits; FluxOR fluorescence; active compounds read low;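 active = B-score under library mean minus 4 SD, starting fluorescence ratio at most library mean plus 5 SD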;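 note: more negative B-score means stronger inhibition of thallium flux through KCNK3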
# hERG protect – hERG rescue from dofetilide block, primary screen, cell-based, CHO-hERG, FluxOR thallium flux, dofetilide IC70; Voltage-gated inwardly rectifying potassium channel KCNH2 (Homo sapiens), Q12809; dofetilide IC70 present; activation (rescue from dofetilide block), less the hit threshold, % at 10 µM; 310,000 compounds, 0.51% hits;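 active = activation above the mean of controls blocked by dofetilide plus 5 SD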;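 note: thallium influx through hERG after potassium depolarization seen as dye fluorescence rise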
# KCNQ1 act – potentiators or activators of KCNQ1 channel, primary screen, cell-based, thallium flux, high-throughput | B-score at 10 µM | Potassium voltage-gated channel subfamily KQT member 1 (Homo sapiens), P51787 | CHO-K1 KCNQ1, thallium flux FluxOR fluorescence; active compounds read high | 310,000 compounds, 0.35% hits | AID 2648, 2010;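 active = fluorescence ratio B-score, a plate-corrected score, at least three library SD, with initial intensity B-score within 5 SD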
#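 Assay system: CHO-K1 cells stably expressing KCNQ1; Medium: assay buffer with matched DMSO; Also added: K+/Tl+ depolarizing stimulus; Dosing: single dose; Timing: dye 90 min, compound 20 min, room temperature; Measured by: kinetic FluxOR thallium fluorescence, 10-s 1-Hz baseline, 110-s post-stimulus read; Read-out: peak-minus-minimum fluorescence over initial fluorescence, negative-control normalized, B-scored.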
# PHOSPHO1 inh – PubChem AID 1565; Phosphoethanolamine/phosphocholine phosphatase (Homo sapiens), Q8TCT1; recombinant PHOSPHO1, absorbance phosphatase assay; inhibition, % at 13.3 µM; 290,000 compounds, 1.1% hits; in the data active = inhibition above about 60%
# KCNQ1 block val – KCNQ1 potassium channel inhibitors, confirmation, cell-based, Tl flux, duplicate; inhibition, % at 10 µM; 1,600 compounds, 93% hits; shares compounds with KCNQ1 inh; AID 588353, 2011; KCNQ1 cell line, FluxOR thallium flux fluorescence;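 active = primary screen active, with duplicate mean exceeding buffer control mean plus 3 SD of buffer wells, cut at about 28% in these data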;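 note: 0% = buffer control ratio and 100% = XE991 inhibitor control ratio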
# CHO KCNQ1 ctr – thallium flux effects in parental CHO cells, counter-screen for KCNQ1 inhibitor project, cell-based, Tl flux; parental CHO-K1, FluxOR thallium flux fluorescence ratio; active compounds read low; zero means no signal rise above baseline; fluorescence ratio (Tl flux) at 10 µM; AID 588366, 2011; 1,600 compounds, 21% hits; shares compounds with KCNQ1 inh;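 active = mean of duplicate thallium-flux fluorescence ratios in parental host cells more than 5 SD below the buffer control mean, cut at about 0.38 in these data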;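 note: ratio is peak minus minimum fluorescence divided by baseline fluorescence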
# KCNQ1 ephys val – KCNQ1 channel inhibitors, confirmation, orthogonal assay, cell-based, automated electrophysiology; KCNQ1-CHO cells, automated patch clamp current; shares compounds with KCNQ1 inh; 490 compounds, 20% hits; calls only at 10 µM;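 active = KCNQ1 current drop exceeding 3 SD of negative control wells, seen in both duplicate runs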;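 note: steady state current during a 2 s step from -80 to +40 mV; negative values mean current inhibition and positive values mean potentiation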
# KCNQ2 spec – KCNQ2 channel inhibition, selectivity assay for KCNQ1 inhibitor project, cell-based. shares compounds with KCNQ1 inh. KCNQ2 cells, FluxOR thallium flux fluorescence. inhibition, % at 10 µM. 1,600 compounds, 71% hits. AID 651746, 2012;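 active = mean percent inhibition of the KCNQ2 thallium signal more than 5 SD above the buffer-only control wells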;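 note: KCNQ2 expressed in CHO cells; 0% = buffer control wells and 100% = XE-991 inhibitor control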
# Target sequence (O88943 whole entry, looked up): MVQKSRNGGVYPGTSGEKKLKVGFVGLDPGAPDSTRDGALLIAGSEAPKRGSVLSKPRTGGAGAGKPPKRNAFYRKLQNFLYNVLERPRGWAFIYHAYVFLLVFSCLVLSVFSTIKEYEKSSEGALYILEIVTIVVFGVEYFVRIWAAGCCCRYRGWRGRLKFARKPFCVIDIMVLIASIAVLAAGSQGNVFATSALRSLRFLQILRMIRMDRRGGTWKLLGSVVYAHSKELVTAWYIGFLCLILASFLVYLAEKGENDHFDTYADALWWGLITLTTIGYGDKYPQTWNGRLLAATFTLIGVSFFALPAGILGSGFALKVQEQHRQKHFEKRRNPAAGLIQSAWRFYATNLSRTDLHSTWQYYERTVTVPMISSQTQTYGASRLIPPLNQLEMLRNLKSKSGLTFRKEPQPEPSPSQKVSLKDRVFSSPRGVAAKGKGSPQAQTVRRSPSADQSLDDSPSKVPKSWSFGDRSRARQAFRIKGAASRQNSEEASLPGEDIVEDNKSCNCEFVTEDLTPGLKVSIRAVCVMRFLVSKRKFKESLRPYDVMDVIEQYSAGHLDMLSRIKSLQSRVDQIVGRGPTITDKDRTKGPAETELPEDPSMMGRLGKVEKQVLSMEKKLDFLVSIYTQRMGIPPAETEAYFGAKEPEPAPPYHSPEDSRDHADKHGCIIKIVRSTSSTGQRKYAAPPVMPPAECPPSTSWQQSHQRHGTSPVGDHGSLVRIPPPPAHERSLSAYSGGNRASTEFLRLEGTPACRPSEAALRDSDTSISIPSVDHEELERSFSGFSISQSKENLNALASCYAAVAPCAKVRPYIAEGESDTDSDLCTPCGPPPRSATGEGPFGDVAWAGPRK
# KCNQ1-KCNE1 inh – KCNQ1/KCNE1 channel inhibition, selectivity assay for KCNQ1 inhibitor project, CHO-K1 cells, thallium flux, FluxOR. shares compounds with KCNQ1 inh. FluxOR thallium flux fluorescence. inhibition, % at 10 µM. 1,600 compounds, 77% hits. AID 652147, 2013;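 active = mean percent inhibition of duplicate wells above the buffer-only control mean plus 3 SD of those controls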;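 note: 0% = buffer only wells and 100% = XE-991 inhibitor control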
# KCNK9 block conf – KCNK9 potassium channel inhibitors, confirmation, HEK293 cells, thallium flux, duplicate. 4,900 compounds, 43% hits. inhibition, % at 10 µM. AID 492992, 2010. FluxOR thallium flux fluorescence. shares compounds with KCNK9 block;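 active = thallium signal inhibited by more than 5 SD of the compound-free buffer control wells, on both duplicate plates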;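 note: 0% = assay buffer control wells without compound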
# Kir2-1 spec – mouse Kir2.1 channel inhibition, confirmation, selectivity assay for KCNK9 modulator project, cell-based, HEK293, thallium flux | inhibition, % at 10 µM | shares compounds with KCNK9 block | 4,900 compounds, 4% hits | Kir2.1 cells, FluxOR thallium flux fluorescence;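 active = thallium signal drop more than 5 SD beyond the mean of the no-compound control wells, seen in both duplicate plates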;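 note: signal is fluorescence rise after thallium addition divided by baseline fluorescence; plate controls were assay buffer only for no effect and full block by chlorpromazine control for full effect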
# HEK293 Tl ctr – thallium flux in non-induced HEK293 cells, confirmation, counter-screen for KCNK9 inhibitor project, cell-based, second counter screen, non-induced KCNK9-HEK293; shares compounds with KCNK9 block; FluxOR thallium flux; inhibition, % at 10 µM; 4,900 compounds, 40% hits; AID 492997, 2010;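 active = thallium signal drop beyond 5 SD of the untreated control mean, on both duplicate plates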;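 note: plate controls were buffer only IC0 wells for no effect and SID17386958 at its maximal inhibitory level for full effect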
# KCNK3 inh conf – retest of human KCNK3 channel inhibitors, confirmation, CHO cells, FluxOR thallium flux, triplicate; shares compounds with KCNK3 block; FluxOR fluorescence; 0% buffer, 100% carvedilol maximal block; ratio percent of control, % at 10 µM; 2,400 compounds, 99% hits; AID 651638, 2012;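 active = ratio percent of control, averaged over triplicates, above buffer control mean plus 5 SD, cut at about 64% in these data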;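 note: ratio is the fluorescence rise from min to max over baseline after thallium stimulus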
# KCNK3 uninduced – thallium flux inhibition in non-induced cells, primary screen, counter-screen for KCNK3 inhibitor project, cell-based, non-induced KCNK3 line, FluxOR thallium, triplicate; shares compounds with KCNK3 block; non-induced KCNK3 parental cells; active compounds read low; thallium flux ratio (lower = more inhibition) at 10 µM; 2,400 compounds, 40% hits;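 active = thallium flux ratio, averaged over three wells, more than 5 SD below the buffer control mean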;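 note: host cells are CHO cells without KCNK3 induction; ratio is peak minus trough fluorescence over baseline then normalized to buffer controls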
# The depositor's hits bear a star; i = inactive; . = no result given; + = active, no number. This is a sample that favours compounds with a hit; in the whole collection about 4% have one here.
SMILES,KCNK9 block,KCNQ1 inh,KCNK3 block,hERG protect,KCNQ1 act,PHOSPHO1 inh,KCNQ1 block val,CHO KCNQ1 ctr,KCNQ1 ephys val,KCNQ2 spec,KCNQ1-KCNE1 inh,KCNK9 block conf,Kir2-1 spec,HEK293 Tl ctr,KCNK3 inh conf,KCNK3 uninduced
O=C(COC(=O)CNC(=O)c1cccc([N+](=O)[O-])c1)Nc1cccc(S(=O)(=O)N2CCCCC2)c1,i,i,i,-4,i,-11,.,.,.,.,.,.,.,.,.,.
O=C(NC1CCOC1=O)c1ccccc1 (stereo unspecified),.,.,i,.,.,.,.,.,.,.,.,.,.,.,.,.
N/C(CC(=O)Nc1ccc(F)cc1F)=N\OC(=O)c1cccs1,i,i,i,-6,i,-10,.,.,.,.,.,i,i,i,.,.
COc1cccc(-c2cc3nc4c(c(NCC(C)(C)CN(C)C)n3n2)CCCC4)c1,i,9*,-10*,-10,i,-15,86*,0.45,.,95%*,116%*,.,.,.,120*,i
CCc1nc(N2CCN(Cc3ccc4c(c3)OCO4)CC2)c2oc3ccccc3c2n1,i,9*,-9*,-17,i,15,128*,0.41,i,105%*,179%*,.,.,.,109*,0.14*
CCOc1ccc(N(C)S(=O)(=O)c2cc(-c3cc(C)no3)ccc2CC)cc1,-7.8*,13*,-13*,-5,i,23,98*,0.36*,.,118%*,138%*,.,.,.,123*,0.14*
CCOC(=O)c1ccc(NC(=O)Cn2nnc(-c3ccc(F)cc3)n2)cc1,i,i,i,-8,i,36,.,.,.,.,.,.,.,.,.,.
COc1ccccc1C(=O)Nc1nnc(S(=O)(=O)N(C)Cc2ccccc2)s1,i,17*,-12*,-16,i,30,140*,0.37*,.,122%*,+,.,.,.,115*,0.1*
COc1ccc(Cl)cc1C(=O)Nc1ccccc1N1CCCCC1,-8.9*,7*,-8.9*,-12,i,28,103*,0.41,i,99%*,146%*,50%*,i,46%*,107*,i
O=C(Nc1cccnc1)c1cc(-c2ccc(Br)cc2)nc2ccccc12,-9.7*,8*,-15*,-18,i,24,142*,0.25*,.,139%*,+,33%*,i,i,143*,i
COc1nnc(-c2ccc(N3CCCCC3)c(NC(=O)C3CCCCC3)c2)c2ccccc12,-15*,12*,-11*,-15,i,-20,.,.,.,.,.,52%*,i,i,125*,0.14*
Cc1ccc(Nc2nc(NCCO)c3ccccc3n2)cc1C,i,7*,-12*,-20,i,41,102*,0.39,i,66%*,84%*,.,.,.,128*,i
CC(=O)Nc1ccc(NC(=O)C2CCN(C(=O)NC3CCCCC3)CC2)cc1,i,i,i,-5,i,28,.,.,.,.,.,.,.,.,.,.
Cc1cc(C)n(-c2cc(C(C)(C)C)nc3c(-c4ccccc4)cnn23)n1,i,8*,-13*,-8,i,29,85*,0.5,.,i,114%*,.,.,.,108*,i
Clc1cccc(-c2cc3nc4c(c(N5CCN(c6cnccn6)CC5)n3n2)CCCC4)c1,-13*,8*,-8.8*,-18,i,2,100*,0.39,i,119%*,162%*,46%*,i,36%*,.,.
Cc1ccccc1OCC(O)Cn1c(=N)n(Cc2ccccc2)c2ccccc21 (stereo unspecified),i,12*,-12*,-26,i,32,130*,0.41,i,99%*,i,.,.,.,125*,i
